# Published values collected from several papers.
# Si: Sucrase-isomaltase, intestinal (Si, Rattus norvegicus, UniProt P23739)
# Abl2: Abl2 (Mus musculus, UniProt Q4JIM5)
# RIOK2: Serine/threonine-protein kinase RIO2 (RIOK2, Homo sapiens, UniProt Q9BVS4)
# BRD1 bromodomain: Bromodomain-containing protein 1, bromodomain (BRD1, Homo sapiens, UniProt O95696)
SMILES,target,test,test system,setting,quantity,value
Cn1c2c(c3ccc(Cl)c(Cl)c31)C(C#N)C(C)(C)NC2=O (stereo not shown),"Rhodopsin kinase GRK1 (GRK1, Homo sapiens, UniProt Q15835)","thermal stability, DSF",,10 µM,ΔTm,2.7 °C
O=c1c(O[C@@H]2O[C@@H](CO)[C@H](O)[C@H]2O)c(-c2ccc(O)c(O)c2)oc2cc(O)cc(O)c12,Si,"enzyme activity, inhibitor",,200 µg/mL,inhibition,58.3%
CCOCc1nc(O)c(-c2nnc(Cc3ccc(Cl)cn3)o2)c(O)c1-c1c(OC)cccc1OC,"Apelin receptor (APLNR, Homo sapiens, UniProt P35414)","binding, radioligand",,,koff,0.00075 s⁻¹
O=c1c(O[C@@H]2O[C@H](CO)[C@@H](O)[C@H](O)[C@H]2O)c(-c2ccc(O)c(O)c2)oc2cc(O)cc(O)c12,Si,"enzyme activity, inhibitor",,50 µg/mL,inhibition,30.8%
Cc1ccc(Nc2nccc(N(C)c3ccc4c(C)n(C)nc4c3)n2)cc1S(N)(=O)=O,Abl2,"enzyme activity, inhibitor",,10 µM,inhibition,76%
O=C(c1ccc(F)cc1)N(Cc1ccccc1)C1CCCCC1,"Estrogen receptor (ESR1, Homo sapiens, UniProt P03372)",cell-free assay,,10 µM,inhibition,32%
Nc1ncnc2occ(-c3ccc(NC(=O)Nc4cc(C(F)(F)F)ccc4F)cc3)c12,RIOK2,"cell-free assay, inhibitor",,20 µM,remaining signal,8.5%
NS(=O)(=O)c1ccc(Nc2nc(-c3ccc(F)cc3)c3ccccc3n2)cc1,BRD1 bromodomain,"binding, competition with immobilised ligand",,1 µM,remaining binding,2%
O=C(Nc1cccc(-c2ccn[nH]2)c1)c1cccc2cn[nH]c12,"pqsE (Pseudomonas aeruginosa, UniProt P20581)","thermal stability, DSF",,100 µM,ΔTm,3.4 °C
O=C1OC[C@H]2OC(=O)c3cc(O)c(O)c(O)c3-c3c(O)c(O)c(O)c4c3C(=O)O[C@H]([C@H]3OC(=O)c5c-4c(O)c(O)c(O)c5[C@H]3O)[C@@H]2OC(=O)c2cc(O)c(O)c(O)c2-c2c1cc(O)c(O)c2O,Si,"enzyme activity, inhibitor",,200 µg/mL,inhibition,52.8%
Cc1ccc(C(=O)Nc2ccc(CN3CCN(C)CC3)c(C(F)(F)F)c2)cc1C#Cc1cnc2cccnn12,RIOK2,"enzyme activity, inhibitor",,23.5 nM,remaining activity,88%
Oc1ccc(-c2nc(-c3ccncc3)c(-c3ccc(F)cc3)[nH]2)cc1,BRD1 bromodomain,"thermal stability, DSF",,10 µM,ΔTm,0.46 °C
C=C(C)[C@@H]1CCC(C)=C[C@H]1c1c(O)cc(CCCCC)cc1O,"Polyunsaturated fatty acid lipoxygenase ALOX12 (ALOX12, Homo sapiens, UniProt P18054)","enzyme activity in cells, inhibitor",PMNL,10 µM,remaining activity,131%
O=C(c1ccc(Cl)cc1)N(Cc1ccccc1)C1CCCCC1,"Glucocorticoid receptor (NR3C1, Homo sapiens, UniProt P04150)",cell-free assay,,10 µM,inhibition,28.5%
O=C(O)C(=O)Cc1ccccc1,"D-dopachrome decarboxylase (Homo sapiens, UniProt P30046)","enzyme activity, substrate",,,Km,2400 µM
Cc1ccc(NC(=O)c2ccc(C)c(C(F)(F)F)c2)cc1C#Cc1nn(C2CCC(O)CC2)c2ncnc(N)c12 (stereo not shown),Abl2,cell-free assay,,10 µM,remaining signal,-1%
